Data published in paper PMC6142812 (Bioorganic & medicinal chemistry letters, 2018).

How the values were obtained:
[1] = Metabolic stability in rat S9 hepatic fractions with and without NADPH; format: in vitro ADME; details: for CLHEP (predicted hepatic clearance): QH = 70; for CLint scaled at 1 h: rat, liver S9 hepatic fractions, CLINT (intrinsic clearance)
[2] = Metabolic stability in human S9 hepatic fractions with and without NADPH; format: in vitro ADME; details: for CLHEP (predicted hepatic clearance): QH = 21; for CLint scaled at 1 h: human, liver S9 hepatic fractions, CLINT (intrinsic clearance)
[3] = system: other seven mGlu receptors; details: comparators 1 and 2, previously published; cited from earlier work
rat mGlu5 = rat mGlu5 (Rattus norvegicus, UniProt P31424); assay: Calcium mobilization rat mGlu5 functional assay; format: cell-based; details: for mGlu5 pIC50 (±SEM): rat mGlu5 in HEK293A cells, EC80 glutamate, avg. of n ≥ 3; for fold more active than 11: mGlu5 potency relative to compound 11
rat mGlu5, sequence (P31424 21-1203): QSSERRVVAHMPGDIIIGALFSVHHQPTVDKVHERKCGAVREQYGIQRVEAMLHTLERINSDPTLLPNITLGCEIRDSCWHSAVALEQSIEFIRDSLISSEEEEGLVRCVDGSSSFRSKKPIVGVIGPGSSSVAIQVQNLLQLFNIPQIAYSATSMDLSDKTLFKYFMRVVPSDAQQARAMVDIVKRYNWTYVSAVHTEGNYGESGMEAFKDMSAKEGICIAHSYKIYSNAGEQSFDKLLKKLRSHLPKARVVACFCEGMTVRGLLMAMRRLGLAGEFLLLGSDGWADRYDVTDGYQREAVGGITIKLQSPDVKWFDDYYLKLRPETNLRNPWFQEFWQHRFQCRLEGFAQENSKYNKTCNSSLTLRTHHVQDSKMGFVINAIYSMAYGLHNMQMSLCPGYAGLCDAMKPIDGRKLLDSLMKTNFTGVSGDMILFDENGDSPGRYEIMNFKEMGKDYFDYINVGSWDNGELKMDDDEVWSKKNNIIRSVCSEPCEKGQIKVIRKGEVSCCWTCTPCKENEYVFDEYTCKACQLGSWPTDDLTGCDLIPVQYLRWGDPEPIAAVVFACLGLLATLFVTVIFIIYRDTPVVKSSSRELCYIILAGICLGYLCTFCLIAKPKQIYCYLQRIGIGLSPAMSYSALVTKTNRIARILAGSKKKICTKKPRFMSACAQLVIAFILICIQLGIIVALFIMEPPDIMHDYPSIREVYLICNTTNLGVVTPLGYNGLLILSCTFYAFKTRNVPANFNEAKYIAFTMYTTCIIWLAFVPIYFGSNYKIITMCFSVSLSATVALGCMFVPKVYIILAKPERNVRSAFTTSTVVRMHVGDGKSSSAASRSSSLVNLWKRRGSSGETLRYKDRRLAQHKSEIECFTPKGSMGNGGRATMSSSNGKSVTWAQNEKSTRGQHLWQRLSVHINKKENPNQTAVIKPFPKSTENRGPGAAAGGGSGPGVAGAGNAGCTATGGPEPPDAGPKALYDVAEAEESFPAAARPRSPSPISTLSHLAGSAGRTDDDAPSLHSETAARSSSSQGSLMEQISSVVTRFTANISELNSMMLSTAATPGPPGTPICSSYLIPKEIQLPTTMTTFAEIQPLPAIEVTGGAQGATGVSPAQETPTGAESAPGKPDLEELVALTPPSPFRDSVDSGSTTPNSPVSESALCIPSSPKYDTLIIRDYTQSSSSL

[4] = Stability in rat whole blood at 37 °C; format: in vitro ADME; details: one hour
[5] = Rat pharmacokinetics study, intravenous dosing; format: in vivo; details: compound 14; male Sprague-Dawley rats, IV 1.0 mg/kg, n=2
Summary of the method: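 Single IV dose of 1.0 mg/kg test compound given to male Sprague-Dawley rats (n=2). Half-life, mean residence time, plasma clearance and steady-state volume of distribution were derived for the parent and for its alcohol metabolite.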

Cc1csc(NC(=O)c2cc(C(F)c3cncnc3)cc3cccnc23)n1 (stereo not drawn) [Compound 21]
CLHEP (predicted hepatic clearance) ([1]; rat S9, +NADPH, CLHEP = (QH × CLINT)/(QH + CLINT)): 51.8 mL/min/kg
CLHEP (predicted hepatic clearance) ([1]; rat S9, −NADPH): 23.2 mL/min/kg
CLint scaled at 1 h ([1]; rat S9, +NADPH): 199 mL/min/kg
CLint scaled at 1 h ([1]; rat S9, −NADPH): 34.7 mL/min/kg
CLHEP (predicted hepatic clearance) ([2]; human S9, +NADPH, CLHEP = (QH × CLINT)/(QH + CLINT)): 17.3 mL/min/kg
CLHEP (predicted hepatic clearance) ([2]; human S9, −NADPH): 12.6 mL/min/kg
CLint scaled at 1 h ([2]; human S9, +NADPH): 98.2 mL/min/kg
CLint scaled at 1 h ([2]; human S9, −NADPH): 31.3 mL/min/kg

O=C(Nc1ccc(F)cn1)c1cc(Oc2cncc(F)c2)cn2ncnc12 [Compound 2]
selectivity vs. other mGlus [3]: >500

N#Cc1ccnc(NC(=O)c2cc(C(F)(F)c3cncnc3)cc3cccnc23)c1 [Compound 35]
mGlu5 pIC50 (±SEM) (rat mGlu5): < 4.5

O=C(c1cncnc1)c1cc(C(=O)Nc2ccc(F)cn2)c2ncccc2c1 [Compound 13]
fold more active than 11 (rat mGlu5): more than 10 fold

Cc1csc(NC(=O)c2cc(C(=O)c3cncnc3)cc3cccnc23)n1 [Compound 14]
conversion to metabolite (ketone reduction, alcohol 53) [4]: near complete conversion
Clp [5]: 3430 mL/min/kg

O=C(Nc1ccc(F)cn1)c1cc(Oc2cncc(F)c2)cc2cccnc12 [Compound 3]
potency versus mGlu5 (in words) (rat mGlu5; compared with compound 2): similarly potent

Cc1cccc(NC(=O)c2cc(C(=O)c3cncnc3)cc3cccnc23)n1 [Compound 12]
fold more active than 11 (rat mGlu5): more than 10 fold

N#Cc1ccc(NC(=O)c2cc(C(F)(F)c3cncnc3)cc3cccnc23)nc1 [Compound 32]
mGlu5 pIC50 (±SEM) (rat mGlu5): < 4.5

COc1ccnc(NC(=O)c2cc(C(F)(F)c3cncnc3)cc3cccnc23)c1 [Compound 34]
mGlu5 pIC50 (±SEM) (rat mGlu5): < 4.5

O=C(Nc1nc(C2CC2)cs1)c1cc(C(F)(F)c2cncnc2)cc2cccnc12 [Compound 36]
fold drop in mGlu5 potency (rat mGlu5; relative to compound 27 (methyl to cyclopropyl)): 3.5 fold
